Hits are enriched below; roughly 1.5% of the tested compounds scored in any of these assays.
CXCR6 inh – CXCR6 (human) receptor inhibition; O00574; CHO-K1 PathHunter CXCR6 beta-arrestin, luminescence; inhibition, % at 20 µM; hit rate 0.36% among 360,000; AID 602244; in the data active = inhibition above about 34%, passing the limit was not always enough;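 note: antagonist mode with CXCL16 agonist at 10 nM final; 0% = 10 nM CXCL16 with DMSO and 100% = unstimulated wells without agonist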
Target sequence (O00574 whole entry, looked up): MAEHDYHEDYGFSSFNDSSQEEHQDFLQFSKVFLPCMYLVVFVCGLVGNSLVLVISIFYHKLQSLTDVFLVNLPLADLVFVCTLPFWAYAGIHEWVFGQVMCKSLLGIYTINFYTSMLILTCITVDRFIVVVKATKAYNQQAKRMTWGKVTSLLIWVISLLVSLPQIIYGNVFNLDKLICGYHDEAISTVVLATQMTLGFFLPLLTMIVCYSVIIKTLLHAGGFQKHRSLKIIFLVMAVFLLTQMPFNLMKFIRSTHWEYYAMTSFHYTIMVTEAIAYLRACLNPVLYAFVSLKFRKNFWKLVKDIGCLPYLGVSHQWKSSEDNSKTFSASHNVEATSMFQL
APJ ag – activates the human apelin receptor APJ. P35414. CHO-K1 APJ PathHunter beta-arrestin, luminescence; 0% DMSO wells, 100% apelin. activation, % at 20 µM. hit rate 0.11% among 330,000. AID 2520;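 active = activation more than six SD over the plate average, tested at 20 µM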;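 note: 0% = DMSO alone and 100% = apelin-13 at 10 nM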
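Test system – PathHunter CHO-K1 APJ (AGTRL-1) beta-arrestin reporter cells · Input – 1000 cells/well · Compound – single test compound dose, 20 µM final, 1% DMSO · Times – compound stimulation 90 min at 25 °C, detection 60 min · Technique – beta-gal luminescence · Read-out basis – APJ–arrestin association signal · Control set – negative DMSO alone, positive Apelin-13 at 10 nM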
CCR6 antagonist – CCR6 (human) receptor antagonism. inhibition, % at 20 µM. P51684. AID 493098. CHO-K1 CCR6 PathHunter beta-arrestin, luminescence, CCL20-stimulated. hit rate 0.49% among 340,000;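 active = compounds whose inhibition of the agonist-driven luminescence signal at 20 µM reaches about 50%, limit read from the data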;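 note: cells stimulated with CCL20 at 14 nM final; plate controls were DMSO with CCL20 for no effect and DMSO without agonist for full effect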
APJ antagonist – blocks the human apelin receptor APJ | CHO-K1 APJ beta-arrestin complementation, luminescence | inhibition, % at 20 µM | hit rate 0.32% among 330,000 | AID 2521;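 active = inhibition above about 40% at 20 µM, limit read from the data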;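 note: cells challenged with 10 nM apelin-13 agonist together with compound; plate controls were apelin-13 plus DMSO wells for no effect and DMSO wells lacking apelin-13 for full effect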
NTR1 agonist – agonists of human neurotensin receptor NTR1; AID 493036; NTR1-U2OS beta-arrestin-GFP spot imaging, agonist mode; activation, % at 20 µM; P30989; hit rate 0.17% among 330,000;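 active = activation at or above 40% of the spot to cytoplasm intensity ratio, with at least 20 cells analyzed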;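 note: 0% = DMSO without peptide and 100% = 100 nM NTR1 peptide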
HTR2A ag – mouse HTR2A agonism via beta-arrestin recruitment. activation, % at 7.6 µM. CHO-K1 mHTR2A beta-arrestin complementation, luminescence; percent of 30 µM serotonin response. hit rate 0.66% among 360,000. P35363;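 active = activation above a run cutoff, the mean activation of all tested compounds plus 3 SD, cut at about 14% in these data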;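 note: 0% = plate median of compound wells and 100% = 30 µM serotonin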
OPRM1 ag – activates human mu opioid receptor in HTR2A counterscreen; activation, % at 9.3 µM; hit rate 5.3% among 2,300; shares compounds with HTR2A ag; U2OS OPRM1 beta-arrestin PathHunter, luminescence; DMSO 0%, DAMGO 9.3 µM 100%;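 active = mean activation above the mean of DMSO-only wells plus 3 SD, cut at about 0.5% in these data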
m5-HT2A ag conf – mouse HTR2A agonism confirmed. shares compounds with HTR2A ag. CHO-K1 PathHunter beta-arrestin recruitment, luminescence; DMSO 0%, 30 µM serotonin 100%. activation, % at 7.6 µM. hit rate 19% among 2,300. AID 624381;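 active = mean activation across triplicates above the hit threshold derived in the original primary screen, cut at about 15% in these data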
* marks the source's active call; other numbers are inactive results; . = no result shown.

SMILES | CXCR6 inh | APJ ag | CCR6 antagonist | APJ antagonist | NTR1 agonist | HTR2A ag | OPRM1 ag | m5-HT2A ag conf
C=C(C)C1CC=C(CN2CCC(C(=O)OCC)CC2)CC1 (centres undefined) | 0 | -7 | 15 | 3 | -1 | 18* | 0 | 26*
CCCCOC(=O)C1=C(C)NC(=O)NC1c1ccccc1 (centres undefined) | -3 | -2 | 13 | 11 | -1 | 6 | . | .
CCCN(CC(=O)Nc1ccccc1C)C(=O)c1ccc2c(c1)S(=O)(=O)N=C1CCCCCN12 | 0 | -3 | 12 | 1 | 1 | 2 | . | .
CC(C)NNC(=O)c1ccncc1 | 1 | -1 | 18 | 2 | -1 | 28* | -1 | 45*
O=C(c1ccco1)N1CCN(Cc2ccc(Br)cc2)CC1 | -5 | -5 | 7 | -4 | 0 | 15* | 0 | 90*
Cc1ccc(-c2nc3ccc([N+](=O)[O-])cc3[nH]2)cc1 | -16 | 1 | 2 | -26 | 2 | -4 | . | .
O=C(CSc1nnc(CNC(=O)c2c(F)cccc2F)o1)NCc1ccco1 | 3 | 1 | -3 | 12 | 2 | 2 | . | .
CCOC(=O)c1[nH]ncc1CN1CCC(Cc2cccc(OC)c2)(C(=O)OCC)CC1 | 1 | -3 | 7 | 14 | 1 | 3 | . | .
CC(=O)c1cn(CC(=O)Nc2ccccc2)c2ccccc12 | -12 | -4 | 11 | -8 | 0 | 20* | -1 | 1
O=Nc1c(O)n(Cc2cccc(C(F)(F)F)c2)c2ccccc12 | -1 | -5 | 2 | -1 | 9 | 16* | 0.7* | 3
CC(=O)NCCn1c(SCC#N)nc2ccccc2c1=O | 0 | 0 | 5 | 0 | 1 | 15* | 0 | -2
Cc1cc(C)n(C(=O)c2cc([N+](=O)[O-])cc([N+](=O)[O-])c2)n1 | -23 | -1 | -15 | -27 | 0 | 45* | 0 | -3
Cc1c(C(=O)Nc2ccc(S(=O)(=O)N3CCOCC3)cc2)cccc1[N+](=O)[O-] | 7 | 0 | 4 | 19 | 1 | 19* | 0 | 1
COc1ccc(-c2oc3ccccc3c2C#CC(C)(C)O)cc1 | 4 | -4 | -3 | -3 | 11 | -3 | . | .
Nc1nc(Nc2ccccc2)nc2c1ncn2[C@@H]1O[C@H](CO)[C@@H](O)[C@H]1O | -4 | -2 | -2 | -10 | 0 | 6 | . | .
COc1ccc(C(=O)CSc2nnc3n2CCCN3C(=O)Nc2ccccc2)cc1 | 0 | -1 | 8 | 19 | 1 | 1 | . | .
Cc1noc(C)c1CN1C(=O)c2cccc([N+](=O)[O-])c2C1=O | -10 | 1 | -5 | 18 | 1 | 14* | 0 | 0
CC(=O)C12OC1CC1C3CCC4=CC(=O)CCC4(C)C3CCC12C (centres undefined) | -6 | -1 | 8 | 6 | 0 | 16* | -1 | -2
CC1(c2ccc([N+](=O)[O-])cc2)NC(=O)NC1=O (centres undefined) | -7 | -3 | 4 | -4 | -1 | 13 | . | .
CCCCS(=O)(=O)/C=C\C1C2C=CC(C2)C1S(=O)(=O)CCCC (centres undefined) | 4 | -4 | 1 | -6 | -1 | -3 | . | .
O=C(NCCCN1CCN(c2cccc(Cl)c2)CC1)c1cccc(N2CCCC2=O)c1 | -8 | 0 | 19 | 1 | 1 | 17* | -1 | 4
CNC(=S)NNC(=O)CCn1nc(C)c(Br)c1C | -1 | -2 | -6 | 21 | 3 | -6 | . | .
O=C(CSc1ccc2ccccc2c1)NCCc1ccc(O)c(O)c1 | -2 | -1 | 2 | -17 | 4 | 31* | 0 | 101*

From PubChem
